Bioassay records as filed in PubChem.
A selection: hits, their analogues and other compounds. The true share with any hit is near 1.8%.
LEDGF integ inh: blocks HIV-1 LEDGF/p75-dependent DNA integration; TR-FRET IN-LEDGF/p75 DNA integration, Eu/Cy5; inhibition, % at 3.7 µM; hit rate 0.64% among 370,000;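 active = inhibition above the screen-wide mean plus 3 SD, cut at about 13% in these data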;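 note: signal is the Cy5 over europium emission ratio at 671 and 618 nm; 0% = plate median of compound wells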
UHRF1 binding: UHRF1 methyl-DNA binding inhibition. Q96T88. UHRF1 binding to methylated oligo, TR-FRET. inhibition, % at 4.4 µM. hit rate 0.75% among 370,000; in the data active = inhibition above about 21%;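 note: UHRF1 SRA domain binding a hemimethylated CpG hairpin DNA probe; 0% = median of test compound wells and 100% = reference inhibitor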
TDP2 absorb: blocks human TDP2 phosphodiesterase activity; hit rate 0.34% among 370,000; recombinant TDP2, T5PNP hydrolysis, p-nitrophenol absorbance 415 nm; inhibition, % at 12.8 µM;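 active = inhibition above the mean of all tested compounds plus 3 SD, set per campaign, cut at about 25% in these data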;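 note: 0% = DMSO with enzyme and 100% = buffer with substrate but no TDP2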
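Test system: human TDP2 enzyme; Input: 120 nM TDP2 per well; Buffer or medium: Mg2+-containing Tris-HCl buffer, pH 7.5; Reagent: 5 mM T5PNP; Dosing: 12.8 µM single point, 1% DMSO; Incubation: reaction 2 h, 37 °C; Detection: p-Nitrophenol epi absorbance; Read-out: % inhibition relative to enzyme-containing and enzyme-free wells; Replicates: single well per compound.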
MBD2 DNA inh: blocks human MBD2 binding to methylated DNA | Q9UBB5 | inhibition, % at 4.4 µM | AID 686964 | hit rate 0.31% among 370,000 | TR-FRET, MBD2 binding to methylated oligonucleotide; in the data active = inhibition above about 13%
NSD2 inh: inhibitors of human histone methyltransferase NSD2; AID 743445; NSD2 peptide methylation, AlphaScreen, 120 min; inhibition, % at 12.5 µM; hit rate 0.54% among 310,000; O96028; in the data active = inhibition above about 50%
Target sequence (O96028 whole entry, looked up): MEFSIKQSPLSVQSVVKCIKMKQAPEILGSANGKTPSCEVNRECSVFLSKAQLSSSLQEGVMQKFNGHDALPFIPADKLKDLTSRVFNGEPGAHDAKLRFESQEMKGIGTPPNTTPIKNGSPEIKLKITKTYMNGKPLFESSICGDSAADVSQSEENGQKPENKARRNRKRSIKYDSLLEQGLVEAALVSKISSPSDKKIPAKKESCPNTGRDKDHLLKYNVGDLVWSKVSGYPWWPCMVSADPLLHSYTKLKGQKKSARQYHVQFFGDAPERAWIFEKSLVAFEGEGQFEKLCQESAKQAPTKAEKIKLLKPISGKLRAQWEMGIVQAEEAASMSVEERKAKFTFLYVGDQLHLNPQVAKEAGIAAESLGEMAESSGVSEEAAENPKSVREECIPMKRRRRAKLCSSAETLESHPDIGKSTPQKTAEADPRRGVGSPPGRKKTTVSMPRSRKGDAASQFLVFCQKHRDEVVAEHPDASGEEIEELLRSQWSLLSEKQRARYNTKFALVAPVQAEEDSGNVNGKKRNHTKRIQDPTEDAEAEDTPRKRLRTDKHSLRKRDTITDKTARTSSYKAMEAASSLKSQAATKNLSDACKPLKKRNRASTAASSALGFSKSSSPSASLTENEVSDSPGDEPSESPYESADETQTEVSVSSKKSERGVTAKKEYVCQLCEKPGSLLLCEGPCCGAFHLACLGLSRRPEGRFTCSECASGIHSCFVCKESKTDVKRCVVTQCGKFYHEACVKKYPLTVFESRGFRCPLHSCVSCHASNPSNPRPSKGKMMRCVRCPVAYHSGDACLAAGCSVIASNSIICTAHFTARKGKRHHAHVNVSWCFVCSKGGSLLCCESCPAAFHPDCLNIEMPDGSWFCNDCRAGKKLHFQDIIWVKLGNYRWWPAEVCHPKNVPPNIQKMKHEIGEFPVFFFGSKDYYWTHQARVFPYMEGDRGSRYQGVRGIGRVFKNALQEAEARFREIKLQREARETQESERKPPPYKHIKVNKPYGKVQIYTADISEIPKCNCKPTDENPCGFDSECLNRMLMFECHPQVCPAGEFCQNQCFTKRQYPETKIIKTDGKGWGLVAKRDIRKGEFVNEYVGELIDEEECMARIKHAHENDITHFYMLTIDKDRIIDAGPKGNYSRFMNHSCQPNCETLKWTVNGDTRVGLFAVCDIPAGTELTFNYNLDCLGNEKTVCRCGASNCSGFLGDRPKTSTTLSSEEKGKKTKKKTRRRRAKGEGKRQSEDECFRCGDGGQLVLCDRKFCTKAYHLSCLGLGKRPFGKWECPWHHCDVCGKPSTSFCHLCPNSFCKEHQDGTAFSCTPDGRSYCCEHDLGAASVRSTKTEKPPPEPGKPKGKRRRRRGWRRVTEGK
CASP6 VEID inh: blocks human caspase-6 cleavage activity | purified caspase-6, Z-VEID-R110 cleavage fluorescence | inhibition, % at 12.5 µM | hit rate 0.53% among 350,000 | AID 686996;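 active = mean inhibition across replicates at least about 35%, with every replicate also reaching that limit, limit read from the data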;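 note: 0% = median of neutral control wells and 100% = no fluorescence left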
IN multimer up: counter-screen for LEDGF/p75 integration inhibitors: HIV-1 integrase multimerization activators | shares compounds with LEDGF integ inh | TR-FRET HIV-1 integrase multimerization, biochemical | activation, % at 7.7 µM | hit rate 17% among 2,000; in the data active = activation above about 8.9%
TRFRET interf: counter-screen for LEDGF/p75 integration inhibitors: TR-FRET optical interference; TR-FRET optical interference counterscreen, HIV-1 IN multimerization; 2,000 tested, under 10 active; AID 1053135; shares compounds with LEDGF integ inh; inhibition, % at 7.7 µM;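 active = inhibition above the mean over all tested compounds plus 3 SD, which no compound reached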;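 note: 0% = integrase with antibodies and DMSO and 100% = antibodies without integrase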
IN-LEDGF confirm: LEDGF/p75-dependent HIV-1 integration inhibition, confirmation. hit rate 36% among 2,000. TR-FRET LEDGF/p75-dependent HIV-1 integration, biochemical. shares compounds with LEDGF integ inh. inhibition, % at 3.7 µM; in the data active = inhibition above about 14%
Starred values were filed as active, the others as inactive; · = not tested or not shown.

SMILES	LEDGF integ inh	UHRF1 binding	TDP2 absorb	MBD2 DNA inh	NSD2 inh	CASP6 VEID inh	IN multimer up	TRFRET interf	IN-LEDGF confirm
CCCNC(=O)N1CCC2(CC1)CN(S(C)(=O)=O)[C@H](CO)c1c2c2ccc(OC)cc2n1C	·	·	·	·	·	2	·	·	·
CCOc1cc(CNc2ccc(N3CCOCC3)cc2)cc(Br)c1OCC	15*	-1	16	-7	21	·	2	-8	-4
COCc1cc(N2CCN(C(=O)OC(C)(C)C)C[C@@H]2C)ccc1N1CC[C@H](O)C1	17*	-5	2	-7	·	8	4	-18	2
CN(C)CCCC1Sc2ccccc2Sc2ccccc21 (stereo not drawn)	5	2	6	0	22	-26	·	·	·
CC1=C(C(=O)Nc2ccccc2)C(c2ccc(C)o2)n2c(s/c(=C\c3ccco3)c2=O)=N1 (stereo not drawn)	29*	16	-1	11	0	·	3	-14	6
O=C(O)c1cccc2cccc(-c3c4ccc(=O)c(O)c-4oc4c(O)c(O)ccc34)c12	90*	92*	19	67*	·	99*	71*	-356	93*
O=C(Nc1cccc(F)c1)N1CCCCN2[C@H](CO)[C@@H](c3ccc(C#CC4CC4)cc3)[C@H]2C1	·	·	·	·	·	-2	·	·	·
CO[C@H]1CN(C)C(=O)c2cc(NC(=O)c3ccccc3)ccc2OC[C@H](C)N(C(=O)C2CC2)C[C@@H]1C	·	·	·	·	·	-3	·	·	·
O=C1CN(C(=O)COC(=O)c2ccco2)c2ccccc2N1	3	-1	3	-6	-3	9	·	·	·
CCn1c(=O)c(C(=O)CN2CCN(S(=O)(=O)c3cc(C)ccc3C)CC2)c(N)n(Cc2ccccc2)c1=O	50*	-2	10	0	-2	1	1	-6	-5
COCCNC(=O)CSC1=N/C(=C/c2ccc(Cl)c(Cl)c2)C(=O)N1c1ccccc1F	91*	1	-4	2	2	·	0	0	-3
O=C(NCc1ccco1)c1ccc(S(=O)(=O)N2CCOCC2)cc1	14*	12	11	0	5	·	2	-8	20*
O=C(c1ccc(F)cc1)N1CC(=O)N2[C@H](C1)[C@@H](c1ccc(C#CC3CCCC3)cc1)[C@@H]2CO	·	·	·	·	·	1	·	·	·
CC(=C/c1ccco1)/C=N/NC(=O)Cc1cccn1C	21*	5	-2	2	1	20	-1	5	10
COc1cc(F)cc(C2=CC(=O)C[C@H](c3ccc(F)cc3)C2)c1	59*	-2	-4	-2	·	3	0	-1	-4
C[C@H]1CN([C@@H](C)CO)C(=O)c2cc(NC(=O)Nc3ccc4c(c3)OCO4)ccc2O[C@H]1CN(C)C(=O)NC1CCCCC1	·	·	·	·	·	2	·	·	·
FC(F)(F)c1cccc(N2CCN(Cc3cccnc3)CC2)c1	1	-2	7	0	4	·	·	·	·
COc1ccc(CCNC(=O)c2cccs2)cc1OC	1	4	4	-7	7	-2	·	·	·
Cc1ccc(N2C(=O)N(CC(=O)Nc3ccc(C)cc3[N+](=O)[O-])C(=O)C2C)cc1 (stereo not drawn)	-3	-3	5	-4	9	3	·	·	·
Cc1noc(C)c1NC(=O)Nc1ccc2c(c1)C(=O)N([C@@H](C)CO)C[C@@H](C)[C@H](CN(C)S(=O)(=O)c1cccs1)O2	·	·	·	·	·	0	·	·	·
O=C(O)CN1C(=O)C2C3CC(C2C1=O)C1C(c2ccccc2)c2sc(=O)[nH]c2SC31 (stereo not drawn)	4	-2	19	-6	-2	·	·	·	·
O=S(=O)(c1ccc2ccccc2c1)N1CCN(Cc2cccc(OCCO)c2)CC1	·	·	·	·	·	-1	·	·	·
CCS(=O)(=O)NCC[C@H]1CC[C@@H](NC(=O)C2CCC2)[C@H](CO)O1	·	·	·	·	·	-4	·	·	·
COc1ccc(S(=O)(=O)Nc2ccc3c(c2)C(=O)N([C@@H](C)CO)C[C@@H](C)[C@H](CN(C)Cc2ccc(C(F)(F)F)cc2)O3)cc1	·	·	·	·	·	2	·	·	·
Nc1c(C(=O)N/N=C/c2cccnc2)oc2nc(-c3ccco3)cc(-c3ccco3)c12	53*	17	4	4	8	89*	40*	-199	91*
SMILES	LEDGF integ inh	UHRF1 binding	TDP2 absorb	MBD2 DNA inh	NSD2 inh	CASP6 VEID inh	IN multimer up	TRFRET interf	IN-LEDGF confirm
CS(=O)(=O)N1CCN(c2ccc(NC(=O)CSc3ccc(Cl)cc3)cc2)CC1	63*	-1	3	-5	-2	0	-2	8	-1
O=C1N=C(N2CCCCC2)S/C1=C/C1=Cc2ccccc2OC1	-5	1	-15	5	-2	2	·	·	·
CC(=O)N1CCN(c2ccc(NCc3cccc(C)c3)cc2)CC1	14*	-3	21	0	·	4	3	-17	-2
O=c1c(O)c(-c2ccc(O)c(O)c2)oc2cc(O)ccc12	79*	0	3	0	·	65*	39*	-198	92*
CCCCCc1c(O)nc(SCC(=O)NCC2CCCO2)[nH]c1=O (stereo not drawn)	34*	-1	4	-1	-1	·	1	-5	4
COc1ccc(CNC(=O)CN(CCC(C)C)S(=O)(=O)c2ccc3c(c2)OCCO3)cc1	23*	2	9	0	-2	3	6	-28	0
CCOc1nc(Nc2ccccc2)nc(OCC)n1	24*	-3	-19	-6	-4	3	1	-3	11
COP(=O)(OC)C(=NNS(=O)(=O)c1ccc(C)cc1)c1ccccc1	27*	2	-1	6	12	4	-1	5	0
Cc1ccc(S(=O)(=O)N(C)C[C@@H]2Oc3ccc(N(C)C)cc3CC(=O)N([C@H](C)CO)C[C@@H]2C)cc1	·	·	·	·	·	1	·	·	·
O=C(NN=C1CCCC1)c1n[nH]c2c1CCCC2	-3	-4	-8	-1	-2	1	·	·	·
O=C(NCCc1ccccc1)c1cc(-c2ccco2)on1	6	2	-25	-4	2	3	·	·	·
Cc1c(C(=O)NCCN2CCOCC2)oc2ccc(Br)cc12	18*	-1	3	1	21	-3	0	0	9
Cc1ccccc1C(=O)c1c[nH]c(C(=O)NCCc2ccccn2)c1	22*	1	8	4	-5	-3	1	-4	-2
O=C(/C=C/c1ccco1)NC(=S)Nc1ccc(N2CCCC2)cc1	18*	8	2	0	1	·	4	-21	-1
O=C(NC(=S)Nc1cccc([N+](=O)[O-])c1)C1CCCC1	88*	-4	14	-5	-1	-4	-2	12	4
CC1=NN(c2ccccc2)C(=O)/C1=C\c1sccc1C	-3	-8	19	-2	4	0	·	·	·
Cc1cc(=O)n2[nH]c(-c3ccsc3-n3c(C)ccc3C)cc2n1	28*	18	0	10	-1	11	25*	-127	50*
